pEC50: −log10 of the molar value. Values after ≈ are worked out from the molar mass of the structure shown.

Data set [1] in a line: Half life in Sprague-Dawley rat at 5 mg/kg, po by LC-MS/MS analysis. It is filed as ADME, organism-based. As to conditions: in vivo. The gist of the method:
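Male Sprague-Dawley rats (n = 2 or 3) dosed orally at 5 mg/kg in saline or water (5 mL/kg). Blood taken from the subclavian vein at 0.5, 1, 2, 4, 6 and 8 h; plasma separated by centrifugation, stored at -20 °C, and drug levels measured by LC-MS/MS. Values are mean ± SD (n = 3) or the average of two experiments.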

Data set [2] deals with T1, CYP2C8 (Homo sapiens, UniProt P10632).
T1 sequence (P10632 whole entry): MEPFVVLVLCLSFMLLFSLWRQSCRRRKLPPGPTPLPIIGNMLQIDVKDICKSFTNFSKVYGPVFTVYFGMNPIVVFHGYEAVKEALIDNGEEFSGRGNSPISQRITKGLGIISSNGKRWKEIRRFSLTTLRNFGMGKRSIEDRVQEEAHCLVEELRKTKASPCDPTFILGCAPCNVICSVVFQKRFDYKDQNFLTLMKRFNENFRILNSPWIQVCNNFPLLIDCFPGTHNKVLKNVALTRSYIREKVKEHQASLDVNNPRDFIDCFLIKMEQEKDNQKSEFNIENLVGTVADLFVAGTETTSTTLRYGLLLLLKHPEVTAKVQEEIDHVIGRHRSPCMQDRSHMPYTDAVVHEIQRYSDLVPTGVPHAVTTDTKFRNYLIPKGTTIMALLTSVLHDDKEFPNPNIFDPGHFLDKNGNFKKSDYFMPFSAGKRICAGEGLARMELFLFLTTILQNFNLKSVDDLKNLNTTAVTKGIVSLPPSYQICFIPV
Put plainly: Inhibition of CYP2C8 (unknown origin) at 10 uM relative to control. It is filed as ADME.

Data set [3] addresses CYP2C19 (Homo sapiens, UniProt P33261). Put plainly: Inhibition of CYP2C19 (unknown origin) at 10 uM relative to control. The data set is classed as ADME.
Data set [4] is described as follows: Intrinsic clearance in Sprague-Dawley rat liver microsomes at 0.5 uM in presence of NADPH by LC-MS/MS analysis. To be noted: […]. It is filed as ADME, microsome. The gist of the method:
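Pooled male Sprague-Dawley rat liver microsomes (0.5 mg/mL final) in 100 mM Tris-HCl pH 7.4 with NADPH-regenerating mix plus UDP-GA, test compound 0.5 µM, 20 min at 37 °C. Acetonitrile stop, LC-MS/MS. CLint,u is scaled with 44.8 mg protein/g liver and 40.0 g liver/kg, and corrected by fu from ultracentrifugation (160,000g, 16 h, 37 °C).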
In general terms: Liver microsomes are a subcellular fraction often used to study metabolism.

Data set [5] concerns the target T2, CYP2B6 (Homo sapiens, UniProt P20813).
T2 sequence (P20813 whole entry): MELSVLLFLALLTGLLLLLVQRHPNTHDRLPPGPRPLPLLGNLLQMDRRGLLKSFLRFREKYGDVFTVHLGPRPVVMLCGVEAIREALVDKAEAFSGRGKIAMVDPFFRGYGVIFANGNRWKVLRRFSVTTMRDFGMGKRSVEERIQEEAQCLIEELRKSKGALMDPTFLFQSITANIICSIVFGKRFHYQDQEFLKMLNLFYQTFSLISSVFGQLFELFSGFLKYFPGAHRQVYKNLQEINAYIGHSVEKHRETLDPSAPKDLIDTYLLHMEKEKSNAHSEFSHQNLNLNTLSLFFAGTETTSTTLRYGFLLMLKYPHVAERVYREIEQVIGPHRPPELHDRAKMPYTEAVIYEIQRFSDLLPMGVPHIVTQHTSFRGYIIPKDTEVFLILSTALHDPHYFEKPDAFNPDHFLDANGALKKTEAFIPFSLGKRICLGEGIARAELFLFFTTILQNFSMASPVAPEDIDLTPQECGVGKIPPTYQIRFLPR
Put plainly: Inhibition of CYP2B6 (unknown origin) at 10 uM relative to control. It is filed as ADME.

The target in data set [6] is Beta-1 adrenergic receptor (Homo sapiens, UniProt P08588). Put plainly: Intrinsic activity at recombinant human beta1 adrenergic receptor assessed as accumulation of cyclic AMP after 30 mins relative to isoproterenol. To be noted: 0.5 h.
For data set [7], the target named is T3, Alpha-1B adrenergic receptor (Homo sapiens, UniProt P35368).
T3 sequence (P35368 whole entry): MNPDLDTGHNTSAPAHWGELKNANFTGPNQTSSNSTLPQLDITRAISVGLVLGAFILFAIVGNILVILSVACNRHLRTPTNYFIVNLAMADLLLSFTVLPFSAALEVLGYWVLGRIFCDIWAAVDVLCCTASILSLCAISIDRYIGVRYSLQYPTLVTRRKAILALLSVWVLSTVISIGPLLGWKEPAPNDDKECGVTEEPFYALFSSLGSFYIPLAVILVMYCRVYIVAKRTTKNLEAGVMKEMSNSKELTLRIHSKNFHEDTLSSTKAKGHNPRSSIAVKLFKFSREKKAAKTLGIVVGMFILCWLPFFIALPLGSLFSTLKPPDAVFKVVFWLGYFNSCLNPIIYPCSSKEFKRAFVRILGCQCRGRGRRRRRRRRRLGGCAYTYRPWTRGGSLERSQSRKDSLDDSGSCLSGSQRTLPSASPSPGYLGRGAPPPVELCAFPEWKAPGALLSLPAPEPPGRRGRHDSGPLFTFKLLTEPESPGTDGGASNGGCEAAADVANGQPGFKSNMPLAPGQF
Put plainly: Agonist activity at recombinant human alpha1B adrenergic receptor expressed in HEK293 cells after 6 hrs by NFAT-luciferase reporter gene assay. It is filed as cell-based. Background: In a reporter assay the amount or activity of a reporter protein is the signal.

Data set [8] concerns Rattus norvegicus. Put plainly: Cardiotoxicity in Sprague-Dawley rat assessed as increase in heart beat rate at 3 mg/kg, iv after 30 mins (reference value: 1.8 +/- 0.9%). It is filed as toxicity, organism-based. To be noted: in vivo, 0.5 h.
Data set [9] deals with T4, Alpha-1A adrenergic receptor (Homo sapiens, UniProt P35348).
T4 sequence (P35348 whole entry): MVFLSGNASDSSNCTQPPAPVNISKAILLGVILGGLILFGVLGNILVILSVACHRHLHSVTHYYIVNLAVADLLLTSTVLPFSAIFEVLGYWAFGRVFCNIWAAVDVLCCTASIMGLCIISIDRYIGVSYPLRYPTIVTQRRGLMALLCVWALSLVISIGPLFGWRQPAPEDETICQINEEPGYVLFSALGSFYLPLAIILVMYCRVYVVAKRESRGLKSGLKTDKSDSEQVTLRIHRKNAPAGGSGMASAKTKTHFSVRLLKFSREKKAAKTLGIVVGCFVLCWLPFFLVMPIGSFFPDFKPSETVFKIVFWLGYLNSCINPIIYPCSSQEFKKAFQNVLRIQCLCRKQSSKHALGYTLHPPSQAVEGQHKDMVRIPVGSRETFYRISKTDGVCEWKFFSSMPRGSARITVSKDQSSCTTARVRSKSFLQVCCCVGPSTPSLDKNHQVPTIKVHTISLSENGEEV
Put plainly: Intrinsic activity at recombinant human alpha1A adrenergic receptor expressed in HEK293 cells assessed as intercellular Ca mobilization by Fura-2AM dye-based fluorescence assay relative to norepinephrine. To be noted: read-out: Intrinsic activity. The data set is classed as cell-based.

A short description of data set [10]: Solubility of the compound at pH 1.2 buffer solution after 18 hrs by HPLC analysis. The data set is classed as physicochemical.
The target of data set [11] is CYP2C9 (Homo sapiens, UniProt P11712). Put plainly: Inhibition of CYP2C9 (unknown origin) at 10 uM relative to control. It is filed as ADME.
CYP2C9, sequence (P11712 whole entry): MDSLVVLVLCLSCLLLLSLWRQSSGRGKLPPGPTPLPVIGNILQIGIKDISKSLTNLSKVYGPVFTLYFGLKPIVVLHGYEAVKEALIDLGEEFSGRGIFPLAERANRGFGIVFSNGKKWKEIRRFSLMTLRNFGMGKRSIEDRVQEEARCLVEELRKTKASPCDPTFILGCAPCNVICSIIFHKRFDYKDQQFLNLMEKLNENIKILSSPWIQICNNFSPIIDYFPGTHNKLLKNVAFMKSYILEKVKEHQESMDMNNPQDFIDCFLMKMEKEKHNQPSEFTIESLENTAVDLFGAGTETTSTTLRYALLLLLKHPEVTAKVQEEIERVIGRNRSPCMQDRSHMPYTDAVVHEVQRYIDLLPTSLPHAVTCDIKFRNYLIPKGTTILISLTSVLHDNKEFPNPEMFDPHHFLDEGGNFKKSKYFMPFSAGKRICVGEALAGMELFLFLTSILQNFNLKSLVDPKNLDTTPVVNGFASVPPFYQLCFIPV

Beta-1 adrenergic receptor, sequence (P08588 whole entry): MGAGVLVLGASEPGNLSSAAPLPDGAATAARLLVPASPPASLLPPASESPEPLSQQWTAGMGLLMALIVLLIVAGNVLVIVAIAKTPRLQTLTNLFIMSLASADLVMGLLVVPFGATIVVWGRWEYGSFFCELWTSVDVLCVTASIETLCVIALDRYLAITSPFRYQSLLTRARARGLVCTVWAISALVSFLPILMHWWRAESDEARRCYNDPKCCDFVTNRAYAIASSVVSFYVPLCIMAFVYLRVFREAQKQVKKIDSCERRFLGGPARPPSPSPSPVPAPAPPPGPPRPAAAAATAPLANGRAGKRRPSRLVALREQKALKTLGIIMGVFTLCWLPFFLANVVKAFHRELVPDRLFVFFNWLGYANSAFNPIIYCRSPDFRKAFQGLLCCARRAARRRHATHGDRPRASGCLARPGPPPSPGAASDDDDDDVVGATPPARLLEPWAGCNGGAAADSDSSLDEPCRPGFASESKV
CYP2C19, sequence (P33261 whole entry): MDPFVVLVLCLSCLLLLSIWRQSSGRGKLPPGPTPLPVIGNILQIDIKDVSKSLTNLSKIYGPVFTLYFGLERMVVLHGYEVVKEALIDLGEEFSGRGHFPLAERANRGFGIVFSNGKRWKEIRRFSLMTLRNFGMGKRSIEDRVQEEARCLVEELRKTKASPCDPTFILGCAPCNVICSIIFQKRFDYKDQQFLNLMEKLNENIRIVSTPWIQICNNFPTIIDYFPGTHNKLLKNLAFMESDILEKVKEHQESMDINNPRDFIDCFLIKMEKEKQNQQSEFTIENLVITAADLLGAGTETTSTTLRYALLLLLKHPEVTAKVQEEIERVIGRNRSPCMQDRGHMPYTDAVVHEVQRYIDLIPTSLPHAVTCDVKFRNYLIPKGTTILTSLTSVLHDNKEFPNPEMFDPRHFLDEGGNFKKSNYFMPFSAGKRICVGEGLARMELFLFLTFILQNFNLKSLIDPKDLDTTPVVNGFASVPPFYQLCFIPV

As a reminder, the half-life is the time needed for the level to fall by half in the phase considered. High values mean slow decline, low ones rapid decline. For orientation: inhibition means how much of the control response was suppressed. Low values mean little suppression, high ones strong suppression. By pEC50 is commonly meant the EC50 on a negative log10 scale, so that one unit is a factor of ten. One may read the solubility as the dissolved amount per volume that the medium holds. Read a low solubility as little dissolved substance. For `Cc1n[nH]c2cc(OCCNC[C@H](O)c3cccc(NS(=O)(=O)C4CCC4)c3)ccc12`, the half-life in [1] was 3.01 h. The inhibition at 10 µM in [2], in data set [3], in [5] and in data set [11] was < 34% in each case. Besides, in data set [4], the CLint scaled at 0.5 µM is 52 mL/min/kg. Besides, the Intrinsic activity in data set [6] was 4%. The pEC50 in [7] was < 5.00. Moreover, the Activity in [8] was found to be 5.8%. In data set [9], the Emax is 0%. The same compound registered a solubility at 18 h in [10] of 299 µM (≈ 133 µg/mL).

Source of the values: ChEMBL document CHEMBL4049422, “Discovery of Novel Indazole Derivatives as Orally Available β3-Adrenergic Receptor Agonists Lacking Off-Target-Based Cardiovascular Side Effects” (J Med Chem, 2017).
